Measurements as given in ChEMBL document CHEMBL1287740, “Synthesis and bio-evaluation of alkylaminoaryl phenyl cyclopropyl methanones as antitubercular and antimalarial agents” (Bioorg Med Chem, 2010).
Converted amounts (≈) assume the structure as drawn. The source made the active and inactive calls. The rule behind the calls is not given here.

Tests used:
[1] = tested on: Plasmodium falciparum; test: Antimalarial activity against Plasmodium falciparum 3D7 assessed as radiolabeled hypoxanthine uptake after 48 hrs by scintillation counting; assay type: functional, organism-based; conditions: 3D7, 48 h
In short: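 Chloroquine-sensitive P. falciparum 3D7 asynchronous culture at 0.5% parasitaemia and 1.5% hematocrit, exposed to compounds for 24 h at 37 °C in CO2. Radiolabelled hypoxanthine (0.5 µCi/well) then added and incubation continued 48 h. Cells harvested onto filter paper, and radioactivity counted by scintillation β-counter. IC50 derived from hypoxanthine uptake.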

[2] = tested on: Mycolicibacterium aurum; test: Inhibition of type II fatty acid biosynthesis pathway in Mycobacterium aurum assessed as beta-galactosidase activity at 50 to 100 uM after 12 hrs by lacZ reporter assay relative to untreated control; assay type: functional, organism-based
[3] = Selectivity index, ratio of CC50 for african green monkey (Cercopithecus aethiops) Vero cells to IC50 for Plasmodium falciparum 3D7; assay type: functional
In short: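 Ratio of Vero CC50 (resazurin fluorescence after 72 h exposure) to P. falciparum 3D7 IC50 (radiolabelled hypoxanthine uptake; 24 h compound exposure, then 48 h with label).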

[4] = tested on: Plasmodium falciparum; test: Antimalarial activity against Plasmodium falciparum 3D7 assessed as maturation of schizonts after 24 to 32 hrs by microdilution method; assay type: functional
In short: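 P. falciparum 3D7 (chloroquine sensitive); twofold serial dilutions in complete RPMI 1640 from 10 mg/ml DMSO stocks, parasitized RBCs added (final hematocrit 3–4%, 1.0–2.0% parasitaemia, >95% rings). Incubated 24–32 h at 37 °C with 5% CO2. Thin smears stained with 15% Giemsa; schizont maturation scored against controls to give MIC.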

[5] = tested on: Mycolicibacterium aurum; test: Inhibition of type II fatty acid biosynthesis pathway in Mycobacterium aurum at 50 uM after 12 hrs by lacZ reporter assay relative to untreated control; assay type: functional
In short: (§1)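 Recombinant M. aurum lacZ reporter strains (kasA promoter or hsp60 promoter) grown in Sauton's medium with kanamycin at 37 °C to 0.5 OD600, diluted to 0.04–0.05 OD, equilibrated 2 h, then treated 12 h at 37 °C (10, 25, 50, 75 µM). Cells sonicated in PBS pH 7.2 and protein normalized by Bradford. β-gal measured with ONPG (4 mg/ml), 30 min at 37 °C, stopped with Na2CO3, OD 410 nm. Triplicates, relative to untreated control.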

[6] = tested on: Mycolicibacterium aurum; test: Inhibition of type II fatty acid biosynthesis pathway in recombinant Mycobacterium aurum carrying hsp60 promoter assessed as beta-galactosidase activity at 50 to 100 uM after 12 hrs by lacZ reporter assay relative to untreated control; assay type: functional, organism-based
[7] = tested on: Mycolicibacterium aurum; test: Inhibition of type II fatty acid biosynthesis pathway in Mycobacterium aurum assessed as growth inhibition by lacZ reporter assay; assay type: functional
In short: (§2)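 M. aurum (recombinant reporter strains) grown in Sauton's medium with 0.05% Tween-80 and kanamycin to 0.6 OD600, diluted to 0.05 OD. 1 × 10^5 cells inoculated into 5 ml medium with varying compound concentrations, grown 12 h at 37 °C with shaking. Viable cells counted by 10-fold serial dilution plating on nutrient agar-Tween-kanamycin. % inhibition calculated with untreated colony count taken as 100%.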

[8] = tested on: Mycolicibacterium aurum; test: Inhibition of type II fatty acid biosynthesis pathway in Mycobacterium aurum assessed as growth inhibition by cfu analysis; assay type: functional; in short: as §2
[9] = tested on: Mycobacterium tuberculosis; test: Antimicrobial activity against Mycobacterium tuberculosis H37Rv after 30 days by agar microdilution method; assay type: functional
In short: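 Twofold dilutions of compound in DMSO incorporated into Middlebrook 7H10 medium with OADC supplement in slanted tubes, preincubated 37 °C for 24 h, then streaked with H37Rv harvested from L-J medium into 0.85% saline with 0.05% Tween-80 (5 × 10^5 bacilli per tube). Incubated at 37 °C; MIC = lowest concentration giving complete inhibition of colonies versus drug-free control.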

[10] = Cytotoxicity against african green monkey Vero cells after 72 hrs; assay type: cell-based; conditions: chlorocebus sabaeus
In short: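 Vero (C1008 monkey kidney) cells grown in MEM + 15% FBS, 5% CO2, 37 °C. Trypsinized cells at 1 × 10^5 cells/ml seeded and allowed to adhere overnight, then exposed to serial compound dilutions for 72 h. Resazurin added and fluorescence read after 4 h.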

[11] = tested on: Mycolicibacterium aurum; test: Inhibition of type II fatty acid biosynthesis pathway in Mycobacterium aurum at 25 uM after 12 hrs by lacZ reporter assay relative to untreated control; assay type: functional; in short: as §1

Compound: CN(C)CCCNc1ccc(C(=O)C2CC2c2ccc(Cl)cc2)cc1 (stereo unspecified)
- IC50 [1]: 2.86 µg/mL (≈ 8.01 µM)
- inhibition [2]: Active
- Ratio CC50/IC50 [3]: 5.53
- MIC [4]: 50 µg/mL (≈ 140 µM)
- inhibition at 50 µM [5]: 57.4%
- inhibition [6]: inactive
- inhibition (INH) [7]: >=85%
- inhibition (INH) [8]: >=85%
- MIC [9]: 6.25 µg/mL (≈ 17.5 µM)
- CC50 at 72 h [10]: 15.8 µg/mL (≈ 44.4 µM)
- inhibition at 25 µM [11]: 46.3%
